Data taken from ChEMBL document CHEMBL1132494, “Bisphosphonate prodrugs: synthesis and in vitro evaluation of novel acyloxyalkyl esters of clodronic acid” (J Med Chem, 1999).

Legend:
[1] = organism: Homo sapiens; experiment: Binding affinity (Kobs) against 80% human Serum esterase was determined
How it was run: (§1)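 Compound dissolved in 1 vol phosphate buffer (50 mM, μ = 0.15, pH 7.4, 37 °C), then 4 vol preheated human serum added (80% serum; initial 1.4–1.7 mM); 37 °C water bath. Samples taken at intervals, deproteinized with equal volume methanol, centrifuged; supernatant dried and redissolved in mobile-phase buffer, or injected directly if labile. HPLC; kobs and t1/2 derived.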

[2] = Hydrolysis half life against 80% human serum was determined.; assay type: ADME; how it was run: as §1
[3] = organism: Oryctolagus cuniculus; experiment: Binding constant (Kobs) against 10% rabbit liver homogenate was determined.; assay type: ADME
How it was run: (§2)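 Rabbit liver homogenized in ~4 vol isotonic phosphate buffer pH 7.4, spun 9000g 90 min 4 °C, supernatant stored −80 °C. Compound in 1 vol isotonic buffer plus 1 vol preheated 20% homogenate (10% final; initial 1.6–1.8 mM), 37 °C. Samples methanol-deproteinized and analysed by HPLC; kobs and t1/2 derived.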

[4] = Hydrolysis half life at pH 7.4 against 50 mM phosphate buffer was determined.; assay type: ADME
How it was run: (§3)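 Chemical hydrolysis: compound (initial 0.9–1.8 mM) in preheated 50 mM phosphate buffer, μ = 0.15, pH 5.0 or 7.4, held at 37 °C. Samples taken at intervals and analysed by HPLC; kobs and t1/2 derived.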

[5] = Binding affinity (Kobs) at a pH 5.0 against 50 mM phosphate buffer was determined.; how it was run: as §3
[6] = Hydrolysis half life at pH 5.0 against 50 mM phosphate buffer was determined.; assay type: ADME; how it was run: as §3
[7] = (§4) Hydrolysis half life against 10% rabbit liver homogenate was determined.; assay type: tissue-based; how it was run: as §2
[8] = Apparent partition coefficients was determined at a pH 7.4 by using the capacity factors of RP-HPLC.; assay type: physicochemical; conditions: octanol/water
How it was run: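 Tetraester log Papp estimated from RP-HPLC capacity factors (k'); C8 reversed-phase column, mobile phase 20 mM phosphate buffer pH 6.0/methanol 30:70 v/v; value reported for pH 7.4.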

[9] = Binding affinity (Kobs) at a pH 7.4 against 50 mM phosphate buffer was determined.; how it was run: as §3
[10] = as §4; assay type: ADME, organism-based, Oryctolagus cuniculus; how it was run: as §2

k obs [1] [s⁻¹] | half-life [2] [h] | k obs [5] [s⁻¹] | half-life [6] [h] | chromatographic logD [8] | SMILES | K obs [3] [min⁻¹] | half-life [4] [h] | T1/2 [7] [min] | k obs [9] [s⁻¹] | half-life [10] [h]
0.000149 | 1.3 | 0.000117 | 1.65 | 1.56 | CC(C)(C)C(=O)OCOP(=O)(O)C(Cl)(Cl)P(=O)(OCOC(=O)C(C)(C)C)OCOC(=O)C(C)(C)C | 0.65 | 1.7 | 1.1 | 0.000113 | 
 |  |  |  | 7.4 | CC(C)(C)C(=O)OCOP(=O)(OCOC(=O)C(C)(C)C)C(Cl)(Cl)P(=O)(OCOC(=O)C(C)(C)C)OCOC(=O)C(C)(C)C |  |  |  |  | 

SMILES | k obs [1] [s⁻¹] | half-life [2] [h] | k obs [5] [s⁻¹] | half-life [6] [h] | chromatographic logD [8] | K obs [3] [min⁻¹] | half-life [4] [h] | T1/2 [7] [min] | k obs [9] [s⁻¹] | half-life [10] [h]
C1CCNCC1.C1CCNCC1.CC(C)(C)C(=O)OCOP(=O)(O)C(Cl)(Cl)P(=O)(O)OCOC(=O)C(C)(C)C |  |  |  |  | -2.13 | 0.51 | 0.783 |  | 1.67e-07 | 0.233
